Data reported in ChEMBL document CHEMBL4138221, “Discovery, optimization and biological evaluation for novel c-Met kinase inhibitors” (Eur J Med Chem, 2018).

Legend:
SGC-7901 [1] = experiment: Antiproliferative activity against human SGC7901 cells at 10 uM after 72 hrs by Alamarblue assay relative to control; type: functional; details: SGC-7901, 72 h, read-out: GI
Method in brief: (§1)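 Single-concentration screen in cells kept at 37 °C and 5% CO2. Cells were plated in 10% FBS medium, then moved after 24 h to serum-free medium with 0.04% BSA. Compound exposure lasted 72 h. AlamarBlue was added for 1–4 h at 37 °C protected from light, and fluorescence was measured at ex 570 / em 585 nm.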

[2] = target: Vascular endothelial growth factor receptor 2 (Homo sapiens, UniProt P35968); experiment: Inhibition of KDR (unknown origin)
MCF7 [3] = experiment: Antiproliferative activity against human MCF7 cells at 10 uM after 72 hrs by Alamarblue assay relative to control; type: functional; details: MCF7, 72 h, read-out: GI; method in brief: as §1
A549 [4] = experiment: Antiproliferative activity against human A549 cells at 10 uM after 72 hrs by Alamarblue assay relative to control; type: functional; details: A549, 72 h, read-out: GI; method in brief: as §1
[5] = target: Hepatocyte growth factor receptor (Homo sapiens, UniProt P08581); experiment: Inhibition of human GST-tagged c-MET using KKKSPGEYVNIEFG as substrate preincubated for 20 mins followed by [gamma-33P]ATP addition and measured after 2 hrs by filter-binding assay
[6] = target: Serine/threonine-protein kinase B-raf (Homo sapiens) (UniProt P15056); experiment: Inhibition of B-raf (unknown origin) at 50 uM
PC-3 [7] = experiment: Antiproliferative activity against human PC3 cells at 10 uM after 72 hrs by Alamarblue assay relative to control; type: functional; details: PC-3, 72 h, read-out: GI; method in brief: as §1
HCT-116 [8] = experiment: Antiproliferative activity against human HCT116 cells at 10 uM after 72 hrs by Alamarblue assay relative to control; type: functional; details: HCT-116, 72 h, read-out: GI; method in brief: as §1
EBC-1 = experiment: Antiproliferative activity against human EBC1 cells after 72 hrs by Alamarblue assay; details: EBC-1, 72 h
MKN-45 = experiment: Antiproliferative activity against human MKN45 cells after 72 hrs by Alamarblue assay; details: MKN-45, 72 h
PC-3 [9] = experiment: Antiproliferative activity against human PC3 cells after 72 hrs by Alamarblue assay; type: functional, cell-based; details: PC-3, 72 h
Method in brief: (§2)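 Cells were seeded in medium with 10% FBS at 37 °C and 5% CO2. After 24 h the medium was switched to serum-free medium containing 0.04% BSA, and cells were exposed to compound for 72 h. AlamarBlue was then added for 1–4 h at 37 °C in the dark, and fluorescence was read at ex 570 / em 585 nm. IC50 was obtained by nonlinear regression fitting.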

NCI-H460 = experiment: Antiproliferative activity against human NCI-H460 cells after 72 hrs by Alamarblue assay; type: functional, cell-based; details: NCI-H460, 72 h; method in brief: as §2
COLO 205 = experiment: Antiproliferative activity against human COLO205 cells after 72 hrs by Alamarblue assay; type: functional, cell-based; details: COLO 205, 72 h; method in brief: as §2
SGC-7901 [10] = experiment: Antiproliferative activity against human SGC7901 cells after 72 hrs by Alamarblue assay relative to control; details: SGC-7901, 72 h
A549 [11] = experiment: Antiproliferative activity against human A549 cells after 72 hrs by Alamarblue assay relative to control; details: A549, 72 h
MCF7 [12] = experiment: Antiproliferative activity against human MCF7 cells after 72 hrs by Alamarblue assay relative to control; details: MCF7, 72 h
HCT-116 [13] = experiment: Antiproliferative activity against human HCT116 cells after 72 hrs by Alamarblue assay relative to control; details: HCT-116, 72 h

Hepatocyte growth factor receptor, sequence (P08581 whole entry): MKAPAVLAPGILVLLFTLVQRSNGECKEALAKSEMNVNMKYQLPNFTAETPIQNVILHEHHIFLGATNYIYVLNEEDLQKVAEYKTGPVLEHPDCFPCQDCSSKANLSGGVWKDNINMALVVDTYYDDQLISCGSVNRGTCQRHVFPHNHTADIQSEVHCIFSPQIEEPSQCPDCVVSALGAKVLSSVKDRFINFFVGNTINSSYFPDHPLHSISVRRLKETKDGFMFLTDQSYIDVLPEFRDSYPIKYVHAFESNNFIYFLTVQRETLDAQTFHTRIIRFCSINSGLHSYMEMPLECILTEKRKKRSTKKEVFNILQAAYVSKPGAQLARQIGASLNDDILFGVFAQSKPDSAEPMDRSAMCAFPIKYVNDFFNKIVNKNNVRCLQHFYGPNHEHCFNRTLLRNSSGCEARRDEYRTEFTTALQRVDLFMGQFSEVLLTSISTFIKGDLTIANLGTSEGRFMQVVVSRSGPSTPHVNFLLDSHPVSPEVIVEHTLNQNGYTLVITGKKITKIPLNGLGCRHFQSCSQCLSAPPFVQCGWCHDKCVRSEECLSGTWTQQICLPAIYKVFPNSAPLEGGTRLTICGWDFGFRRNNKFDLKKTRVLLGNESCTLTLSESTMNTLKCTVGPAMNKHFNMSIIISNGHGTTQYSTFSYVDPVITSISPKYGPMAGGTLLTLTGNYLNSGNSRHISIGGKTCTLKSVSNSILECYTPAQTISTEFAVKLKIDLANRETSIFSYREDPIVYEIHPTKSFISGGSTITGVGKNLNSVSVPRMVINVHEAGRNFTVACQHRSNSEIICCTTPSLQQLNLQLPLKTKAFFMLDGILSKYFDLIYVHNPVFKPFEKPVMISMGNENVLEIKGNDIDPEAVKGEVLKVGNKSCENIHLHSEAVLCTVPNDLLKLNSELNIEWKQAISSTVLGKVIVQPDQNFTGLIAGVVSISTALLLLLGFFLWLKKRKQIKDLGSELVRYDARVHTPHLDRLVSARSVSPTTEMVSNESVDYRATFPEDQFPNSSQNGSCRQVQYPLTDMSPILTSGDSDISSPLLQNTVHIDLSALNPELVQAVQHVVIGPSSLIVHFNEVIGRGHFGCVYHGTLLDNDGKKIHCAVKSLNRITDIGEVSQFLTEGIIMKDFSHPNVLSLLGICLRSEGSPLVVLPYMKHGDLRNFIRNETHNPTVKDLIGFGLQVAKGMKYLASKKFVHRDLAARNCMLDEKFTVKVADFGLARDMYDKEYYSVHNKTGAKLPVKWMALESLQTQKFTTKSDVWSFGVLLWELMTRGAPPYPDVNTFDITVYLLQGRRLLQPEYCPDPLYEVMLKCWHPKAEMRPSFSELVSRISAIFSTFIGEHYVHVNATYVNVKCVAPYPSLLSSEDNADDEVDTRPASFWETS
Vascular endothelial growth factor receptor 2, sequence (P35968 whole entry): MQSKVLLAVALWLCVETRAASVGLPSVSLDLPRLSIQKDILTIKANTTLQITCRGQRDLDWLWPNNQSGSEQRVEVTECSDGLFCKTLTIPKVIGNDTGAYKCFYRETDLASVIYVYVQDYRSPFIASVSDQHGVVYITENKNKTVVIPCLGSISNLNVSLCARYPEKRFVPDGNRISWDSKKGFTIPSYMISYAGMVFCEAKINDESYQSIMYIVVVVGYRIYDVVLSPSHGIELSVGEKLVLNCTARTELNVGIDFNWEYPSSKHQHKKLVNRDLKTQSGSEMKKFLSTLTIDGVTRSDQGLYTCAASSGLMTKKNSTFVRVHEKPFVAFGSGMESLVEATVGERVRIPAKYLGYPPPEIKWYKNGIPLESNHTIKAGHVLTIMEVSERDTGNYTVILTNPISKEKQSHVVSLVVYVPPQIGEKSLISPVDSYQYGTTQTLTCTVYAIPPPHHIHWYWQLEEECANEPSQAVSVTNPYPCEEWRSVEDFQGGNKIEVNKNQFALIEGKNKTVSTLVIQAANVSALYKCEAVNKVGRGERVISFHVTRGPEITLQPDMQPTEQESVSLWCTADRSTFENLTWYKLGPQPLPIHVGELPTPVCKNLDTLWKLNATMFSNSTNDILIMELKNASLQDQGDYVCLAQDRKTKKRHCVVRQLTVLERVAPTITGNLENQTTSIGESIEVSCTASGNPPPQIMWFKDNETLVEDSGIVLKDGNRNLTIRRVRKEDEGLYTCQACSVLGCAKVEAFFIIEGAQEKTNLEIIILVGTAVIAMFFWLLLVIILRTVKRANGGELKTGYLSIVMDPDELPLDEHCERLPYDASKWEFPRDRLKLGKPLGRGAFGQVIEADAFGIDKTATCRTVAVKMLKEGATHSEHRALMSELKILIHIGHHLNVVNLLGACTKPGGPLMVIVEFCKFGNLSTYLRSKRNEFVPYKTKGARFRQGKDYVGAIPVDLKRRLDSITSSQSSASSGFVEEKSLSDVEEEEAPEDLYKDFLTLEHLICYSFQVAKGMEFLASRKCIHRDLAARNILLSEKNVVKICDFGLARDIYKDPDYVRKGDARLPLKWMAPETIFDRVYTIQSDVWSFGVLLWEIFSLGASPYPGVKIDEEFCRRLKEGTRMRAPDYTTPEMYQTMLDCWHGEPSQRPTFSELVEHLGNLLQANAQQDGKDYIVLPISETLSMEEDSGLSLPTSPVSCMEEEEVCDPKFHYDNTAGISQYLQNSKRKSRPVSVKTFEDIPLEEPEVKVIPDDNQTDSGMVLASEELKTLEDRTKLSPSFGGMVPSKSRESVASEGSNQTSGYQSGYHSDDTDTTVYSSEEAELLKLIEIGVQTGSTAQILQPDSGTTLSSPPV
Serine/threonine-protein kinase B-raf (Homo sapiens), sequence (P15056 whole entry): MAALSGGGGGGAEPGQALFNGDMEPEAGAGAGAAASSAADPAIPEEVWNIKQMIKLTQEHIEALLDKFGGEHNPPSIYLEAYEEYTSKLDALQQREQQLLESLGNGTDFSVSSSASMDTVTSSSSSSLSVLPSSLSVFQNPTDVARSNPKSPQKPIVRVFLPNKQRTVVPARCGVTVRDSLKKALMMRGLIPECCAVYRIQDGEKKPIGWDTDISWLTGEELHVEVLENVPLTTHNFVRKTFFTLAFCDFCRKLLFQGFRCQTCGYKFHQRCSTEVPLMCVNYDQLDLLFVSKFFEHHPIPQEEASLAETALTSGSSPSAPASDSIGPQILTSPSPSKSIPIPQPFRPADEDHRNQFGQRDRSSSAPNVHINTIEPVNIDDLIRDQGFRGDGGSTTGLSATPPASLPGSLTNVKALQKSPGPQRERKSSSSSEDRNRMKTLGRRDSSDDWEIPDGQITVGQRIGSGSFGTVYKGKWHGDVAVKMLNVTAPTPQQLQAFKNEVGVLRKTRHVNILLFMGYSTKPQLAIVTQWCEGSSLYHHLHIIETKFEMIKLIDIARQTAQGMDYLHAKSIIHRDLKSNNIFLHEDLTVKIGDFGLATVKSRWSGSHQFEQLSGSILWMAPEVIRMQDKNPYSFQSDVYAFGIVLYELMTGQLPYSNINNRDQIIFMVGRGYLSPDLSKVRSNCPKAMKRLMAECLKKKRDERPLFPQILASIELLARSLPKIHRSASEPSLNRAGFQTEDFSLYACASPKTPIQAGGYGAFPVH

| SMILES | IC50 (MKN-45) | IC50 (PC-3 [9]) | IC50 (NCI-H460) | IC50 (COLO 205) | inhibition of growth at 10 µM (SGC-7901 [1]) | inhibition of growth at 10 µM (MCF7 [3]) | inhibition of growth at 10 µM (A549 [4]) | inhibition of growth at 10 µM (PC-3 [7]) | inhibition of growth at 10 µM (HCT-116 [8]) | IC50 (EBC-1) | further results |
| --- | --- | --- | --- | --- | --- | --- | --- | --- | --- | --- | --- |
| COc1ccc(Cc2nnc3sc(-c4cc5ccccc5[nH]4)nn23)cc1 | – | – | – | – | 12.3% | 14.9% | 6.08% | 55.1% | 0.64% | – | IC50 [2]: 3330 nM; IC50 [5]: 190 nM; inhibition [6]: 17.8% |
| COc1ccc2c(OCc3nnc4sc(-c5ccc6[nH]cnc6c5)nn34)ccnc2c1 | 1020 nM | – | – | – | – | – | – | – | – | 3170 nM | – |
| Fc1ccccc1-c1cn2c(COc3ccc4c(c3)OCO4)nnc2s1 | – | – | – | – | 12.4% | 45.4% | 20.1% | 19.4% | 4.73% | – | – |
| COc1ccc(Cc2nnc3sc(-c4ccccc4OC)nn23)cc1 | – | – | – | – | 15.5% | 35.7% | 10.4% | 57.7% | 8.2% | – | – |

Now from value to compound, other results behind:

| IC50 (MKN-45) | IC50 (PC-3 [9]) | IC50 (NCI-H460) | IC50 (COLO 205) | SMILES | inhibition of growth at 10 µM (SGC-7901 [1]) | inhibition of growth at 10 µM (MCF7 [3]) | inhibition of growth at 10 µM (A549 [4]) | inhibition of growth at 10 µM (PC-3 [7]) | inhibition of growth at 10 µM (HCT-116 [8]) | IC50 (EBC-1) | further results |
| --- | --- | --- | --- | --- | --- | --- | --- | --- | --- | --- | --- |
| 1170 nM | 2970 nM | 2060 nM | 2240 nM | COc1ccc2c(OCc3nnc4sc(-c5cc6ccccc6[nH]5)nn34)ccnc2c1 | – | – | – | – | – | 506 nM | – |
| 22 nM | 9790 nM | 2240 nM | 2450 nM | C[C@@H](Oc1cc(-c2cnn(C3CCNCC3)c2)cnc1N)c1c(Cl)ccc(F)c1Cl [CRIZOTINIB] | – | – | – | – | – | 13 nM | IC50 (SGC-7901 [10]): 321 nM; IC50 (A549 [11]): 134 nM; IC50 (MCF7 [12]): 45 nM; IC50 (HCT-116 [13]): 254 nM |
